From ChEMBL document CHEMBL6114987, “Identification of the first-in-class dual inhibitor targeting BAG3 and HSP70 proteins to disrupt multiple chaperone pathways” (Eur J Med Chem, 2025)
Blank lines part the entries; values can stand above or below the compound they belong to. Calls of active or inactive are those of the source. The calls are words filed in the database; no cut-off is given here.

What was measured:
HeLa [1] = test: Cytotoxicity against human HeLa cells assessed as cell viability incubated for 72 hrs by MTT assay
HeLa [2] = test: Cytotoxicity against human HeLa cells assessed as mortality rate at 10 to 50 uM incubated for 72 hrs by MTT assay relative to control; format: functional; conditions: dose 10-50 µM
Outline: (§1)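 MTT reduction assay. Cells grown in DMEM/high glucose with 10 % FBS, 2 mM glutamine and penicillin/streptomycin at 37 °C, 5 % CO2. HeLa seeded at 3.5×10^3 and HaCaT at 5.0×10^3 cells/well, in triplicate. After 24 h attachment, compounds added at 10 and 50 μM for 72 h. Controls: 0.1 % DMSO (negative) and 10 % DMSO (positive). MTT added for 3 h at 37 °C, formazan dissolved in DMF/SDS (pH 4.5), absorbance read at 570 nm. Three independent experiments.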

HaCaT [3] = test: Cytotoxicity against human HaCaT cells assessed as mortality at 10 to 50 uM incubated for 72 hrs by MTT assay; format: toxicity, cell-based; conditions: dose 10-50 µM
HaCaT [4] = test: Cytotoxicity against human HaCaT cells at 10 to 50 uM incubated for 24 hrs by MTT assay; format: toxicity, cell-based; conditions: dose 10-50 µM
Outline: (§2)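 HaCaT keratinocytes seeded at 5.0×10^3 cells/well in triplicate and allowed to attach for 24 h. Exposed to 10 and 50 μM for 24, 48 or 72 h with 0.1 % DMSO control, then read by MTT reduction (3 h, 37 °C) with absorbance at 570 nm.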

HaCaT [5] = test: Cytotoxicity against human HaCaT cells at 10 to 50 uM incubated for 48 hrs by MTT assay; format: toxicity, cell-based; conditions: dose 10-50 µM; outline: as §2
HaCaT [6] = test: Cytotoxicity against human HaCaT cells at 10 to 50 uM incubated for 72 hrs by MTT assay; format: toxicity, cell-based; conditions: dose 10-50 µM; outline: as §2
[7] = (§3) Binding affinity to recombinant human HSP70 assessed as dissociation constant by SPR analysis
Outline: (§4)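 HSP70 amine-coupled on CM5 chip from 0.045 µg µl⁻¹ in 10 mM acetate pH 4.5, density 20 kRU, with unmodified reference surface. Compounds from 10 mM DMSO stocks diluted 1:20 in PBS-P (final 5.0 % DMSO), 10 concentrations by 1:2 dilution spanning 0–100 µM. Run at 25 °C, 20 µL/min, 90 s association, 400 s dissociation; KD reported ± SD.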

HeLa [8] = test: Induction of cell cycle arrest in human HeLa cells assessed as increase in hypodiploid nuclei at 10 to 50 uM incubated for 72 hrs by PI staining based flow cytometry analysis; format: functional; conditions: dose 10-50 µM
Outline: (§5)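 HeLa cells (1×10^5/well) adhered 24 h, then treated 72 h with 10, 25 and 50 μM (reference inhibitor 1, 5, 10 μM), with 0.1 % DMSO negative and 10 % positive controls. Dead and live cells pooled, stained with 50 mg/L PI in 0.1 % citrate/0.1 % Triton X-100 for 30 min at 4 °C in the dark. Sub-G0/G1 percentage measured by flow cytometry, debris gated out.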

HeLa [9] = test: Induction of apoptosis in human HeLa cells assessed as increase in apoptotic cells incubated for 72 hrs by Annexin V-FITC/PI staining based flow cytometry analysis; format: functional, cell-based; conditions: dose 20-50 µM
Outline: (§6)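 HeLa cells (2×10^4) incubated 72 h at 20–50 μM. Stained with Annexin V-FITC and PI for 15 min at RT, then analysed by flow cytometry. Reported as percentage of live, apoptotic and necrotic cells versus control, mean ± SD of three independent experiments.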

HeLa [10] = test: Induction of apoptosis in human HeLa cells assessed as increase in apoptotic cells at 50 uM incubated for 72 hrs by Annexin V-FITC/PI staining based flow cytometry analysis relative to control; format: functional; outline: as §6
HeLa [11] = test: Induction of apoptosis in human HeLa cells assessed as increase in apoptotic cells at 30 uM incubated for 72 hrs by Annexin V-FITC/PI staining based flow cytometry analysis relative to control; format: functional; outline: as §6
HeLa [12] = test: Induction of apoptosis in human HeLa cells assessed as increase in apoptotic cells at 20 uM incubated for 72 hrs by Annexin V-FITC/PI staining based flow cytometry analysis relative to control; format: functional; outline: as §6
HeLa [13] = test: Induction of apoptosis in human HeLa cells assessed as increase in caspase 3 expression incubated for 72 hrs by flow cytometry analysis; format: functional, cell-based; conditions: dose 10-50 µM
Outline: (§7)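 HeLa cells (2.5×10^5/well) treated 24 h after seeding for 72 h at 10, 25, 50 μM (reference inhibitor 10 μM) or 0.1 % DMSO. Fixed in 1 % formaldehyde (20 min, 4 °C), permeabilized with 0.1 % Triton, stained with anti-caspase 3, anti-caspase 9 or anti-p21 plus secondary antibodies. Read by flow cytometry as percentage of positive cells.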

HeLa [14] = test: Induction of apoptosis in human HeLa cells assessed as increase in caspase 9 expression incubated for 72 hrs by flow cytometry analysis; format: functional, cell-based; conditions: dose 10-50 µM; outline: as §7
HeLa [15] = test: Upregulation of p21 expression in human HeLa cells incubated for 72 hrs by flow cytometry analysis; format: functional, cell-based; conditions: dose 10-50 µM; outline: as §7
HeLa [16] = test: Downregulation of FOXM1 expression in human HeLa cells at 50 uM incubated for 72 hrs by Western blot analysis; format: functional, cell-based
HeLa [17] = test: Downregulation of FOXM1 expression in human HeLa cells incubated for 72 hrs by Western blot analysis; format: functional, cell-based
Outline: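 HeLa cells treated 72 h at 30 and 15 μM. Lysates (30 μg protein) separated on 10 % SDS-PAGE and blotted with anti-FOXM1 (1:500), β-tubulin as loading control. Detection by ECL, quantified by densitometry.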

Homo sapiens [18] = species on record: Homo sapiens; test: Inhibition of Hsp70 (unknown origin) ATPase activity assessed as residual activity at 10 uM by ATPase activity incubated for 1 hr by ADP-glo assay relative to control
Outline: (§8)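 HSP70 ATPase assay by ADP-Glo. HSP70 plus HSP40 pre-incubated with compound for 30 min at RT, then ATP added and reacted 1 h at 30 °C with 1 % DMSO final. ADP-Glo reagent added for 1 h, then detection reagent for 20 min, and luminescence read. Activity scaled between no-compound (100 %) and no-HSP70 (0 %) wells; run in duplicates.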

Homo sapiens [19] = species on record: Homo sapiens; test: Inhibition of Hsp70 (unknown origin) ATPase activity assessed as residual activity at 50 uM by ATPase activity incubated for 1 hr by ADP-glo assay relative to control; outline: as §8
[20] = target: T1, BAG family molecular chaperone regulator 3 (Homo sapiens, UniProt O95817); test: Binding affinity to full length recombinant human BAG3 assessed as dissociation constant by SPR analysis
T1 sequence (O95817 whole entry): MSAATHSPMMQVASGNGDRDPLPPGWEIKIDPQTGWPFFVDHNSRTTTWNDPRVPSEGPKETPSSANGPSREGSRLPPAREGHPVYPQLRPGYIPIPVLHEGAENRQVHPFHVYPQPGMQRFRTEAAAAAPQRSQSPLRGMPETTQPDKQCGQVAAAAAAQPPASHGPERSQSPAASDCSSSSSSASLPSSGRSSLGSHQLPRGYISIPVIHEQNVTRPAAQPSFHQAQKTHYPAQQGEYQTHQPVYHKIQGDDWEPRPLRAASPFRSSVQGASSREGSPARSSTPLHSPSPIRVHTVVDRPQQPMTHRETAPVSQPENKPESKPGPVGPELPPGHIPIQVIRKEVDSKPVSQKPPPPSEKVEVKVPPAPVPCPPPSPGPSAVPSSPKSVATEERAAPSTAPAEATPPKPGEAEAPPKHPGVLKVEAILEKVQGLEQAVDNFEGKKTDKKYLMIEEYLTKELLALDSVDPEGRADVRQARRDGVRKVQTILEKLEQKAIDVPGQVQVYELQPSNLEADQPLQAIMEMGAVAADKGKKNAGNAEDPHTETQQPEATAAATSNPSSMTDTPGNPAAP

A549 = test: Cytotoxicity against human A549 cells assessed as cell viability incubated for 72 hrs by MTT assay; format: functional, cell-based; conditions: A549, 72 h
A-375 = test: Cytotoxicity against human A-375 cells assessed as cell viability incubated for 72 hrs by MTT assay; format: functional, cell-based; conditions: A-375, 72 h
Homo sapiens [21] = species on record: Homo sapiens; test: as §3; outline: as §4
HaCaT [22] = test: Cytotoxicity against human HaCaT cells assessed as mortality rate at 50 uM incubated for 72 hrs by MTT assay relative to control; format: toxicity, cell-based; outline: as §1
[23] = Solubility of compound; format: physicochemical
[24] = target: T1, BAG family molecular chaperone regulator 3; test: Binding affinity to recombinant human BAG3 domain assessed as dissociation constant by SPR analysis
HeLa [25] = test: Induction of cell cycle arrest in human HeLa cells assessed as increase in hypodiploid nuclei incubated for 72 hrs by PI staining based flow cytometry analysis; format: functional; conditions: dose 1-10 µM; outline: as §5

Compound: CCCCNC(=O)C(c1c[nH]c(=O)[nH]c1=O)N(CC(C)CC)C(=O)Cn1cc(-c2cc(C)c(C)cc2C)nn1 (stereo not given)
- IC50 (HeLa [1]): 49.5 µM
- mortality (HeLa [2]): 70%
- Activity (HaCaT [3]): Non-toxic
- Activity (HaCaT [4]): Non-toxic
- Activity (HaCaT [5]): Non-toxic
- Activity (HaCaT [6]): Non-toxic
- Kd [7]: 33.8 µM
- Activity (HeLa [8]): Active
- Activity (HeLa [9]): Dose-dependent-effect
- Activity (HeLa [10]): 26.2%
- Activity (HeLa [11]): 23%
- Activity (HeLa [12]): 18.6%
- Activity (HeLa [13]): Dose-dependent-effect
- Activity (HeLa [14]): Dose-dependent-effect
- Activity (HeLa [15]): Dose-dependent-effect
- Activity (HeLa [16]): inactive
- Activity (HeLa [17]): Dose-dependent-effect
- Activity (Homo sapiens [18]): 20%
- Activity (Homo sapiens [19]): 40%

Compound: CCCCNC(=O)C(c1c(Br)ccnc1Cl)N(CC(C)CC)C(=O)Cn1cc(-c2cccc(O)c2)nn1 (stereo not given)
- Activity [20]: inactive

Compound: Cc1ccc(S(=O)(=O)CNC(=O)C(c2ccccc2Br)N(Cc2ccccc2)C(=O)Cn2cc(-c3ccccc3)nn2)cc1 (stereo not given)
- Activity [20]: inactive

Compound: CCCCNC(=O)C(c1ccc2cn[nH]c2c1)N(CC(C)CC)C(=O)Cn1cc(-c2cc(C)ccc2C)nn1 (stereo not given)
- mortality (HeLa [2]): 70%
- mortality (HaCaT [22]): 60%

Compound: CCCCNC(=O)C(c1ccc(Cl)nc1)N(CC(C)CC)C(=O)Cn1cc(C(C)(O)c2ccc(F)cc2)nn1 (stereo not given)
- Activity [20]: inactive
- Kd [24]: Not_determined

Compound: CCCCNC(=O)C(c1ccccc1Br)N(Cc1ccccc1)C(=O)Cn1cc(CCC(C)C)nn1 (stereo not given)
- Activity [20]: inactive

The next lines start with results.

- Activity [20]: inactive
Compound: CCCCNC(=O)C(c1ccccc1Br)N(Cc1ccccc1)C(=O)Cn1cc(-c2ccccc2)nn1 (stereo not given)

- Activity (Homo sapiens [21]): inactive
Compound: CCOC(=O)CN1C(=O)S/C(=C\c2ccc(O)c(O)c2)C1=O
- IC50 (A549): 32.3 µM
- IC50 (HeLa [1]): > 50 µM
- IC50 (A-375): 16.6 µM

- Activity [20]: inactive
Compound: CCCCNC(=O)C(c1cc(O)ccc1Br)N(CC(C)CC)C(=O)Cn1cc(-c2cccc(OC)c2)nn1 (stereo not given)

- solubility [23]: Insoluble
Compound: CCCCNC(=O)C(c1ccc(C(F)(F)F)cc1)N(CCC)C(=O)Cn1cc(-c2cccc(C)c2)nn1 (stereo not given)

- Activity [20]: inactive
Compound: CCCCNC(=O)C(c1ccccc1Br)N(CC(C)CC)C(=O)Cn1cc(CCC(C)C)nn1 (stereo not given)

- Activity [20]: inactive
- Kd [7]: 41 µM
- Activity (Homo sapiens [18]): 30%
- Activity (Homo sapiens [19]): 43%
Compound: CCn1c(=O)/c(=C2\Sc3ccccc3N2C)s/c1=C\c1cccc[n+]1C
- Activity (HeLa [25]): Dose-dependent-effect

- Activity [20]: inactive
Compound: CCCCNC(=O)C(c1ccccc1Br)N(C(=O)Cn1cc(CCC(C)C)nn1)c1ccc(Cl)cc1 (stereo not given)
